Data published in PubChem BioAssay AID624012 (Broad Institute, 2012).
Where “and” joins values, the source holds several entries; their conditions need not be identical. Equal entries are not always repeated.

System: S. cerevisiae growth in glycerol medium, OD600, 48 h
Assay: S. cerevisiae growth inhibition on glycerol, dose response, glycerol medium, plate reader, dry powder, set 4 (AID 624012)
How it was run: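 Test system: Saccharomyces cerevisiae yeast whole cells, growth on glycerol; Buffer or medium: CSM medium with glycerol as carbon source; Dosing: test compounds delivered into wells by pin transfer; Timing: 48 h exposure, 30 °C; Signal: optical density at 600 nm (absorbance); Benchmarks: positive control Amphotericin B at 10 µM.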

CCOC(=O)N1C(=O)C2(CCCCC2)N(c2ccccc2)C1=S
AC50: 14.6 nM

CCOC(=O)N1C(=O)C2(CCCCC2)N(c2ccc(C)cc2)C1=S
AC50: 10.8 nM and 6.97 nM

CCOC(=O)N1C(=O)C2(CCCCC2)N(c2ccc(F)cc2)C1=S
AC50: 3.97 nM

CC1/C=C/C=C\C=C\C=C\C=C\C=C\C=C\C(O[C@H]2OC(C)C(O)C(N)C2O)CC2OC(O)(CC(O)CC(O)C(O)CCC(O)CC(O)CC(=O)OC(C)C(C)C1O)CC(O)C2C(=O)O (stereo partly drawn)
AC50: 274 nM

C/C=C/[C@@H]1[C@H]2C[C@@H](C)CC[C@@H]2C(C)=C[C@H]1C(=O)c1c(O)c(-c2ccc(O)cc2)c[nH]c1=O
AC50: 27.5 nM

CCOC(=O)N1C(=O)C2(CCCCC2)N(c2ccc(Cl)cc2)C1=S
AC50: 5.77 nM

CCOC(=O)N1C(=O)C2(CCCCC2)N(c2cccc(C)c2)C1=S
AC50: 18.1 nM

CCOC(=O)N1C(=O)C2(CCCCC2)N(c2ccc(C#N)cc2)C1=S
AC50: 3.65 nM
